The values below come from PMC7396739 (Drug Design, Development and Therapy, 2020).

A short description of series [1]: Crystallization inhibition of excipients. In kind it is physicochemical. Conditions: after 5 min. In outline:
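Supersaturated stock (27 mg test compound in 5 mL 95% ethanol) added rapidly to 900 mL water, here with no excipient (control), at 37°C and 50 r/min. 5 mL samples were taken at 5–240 min and replaced with drug-free medium. Samples were filtered (0.22 µm) and assayed by HPLC (C18, acetonitrile-water 84:16, 1 mL/min, 203 nm). Run in triplicate.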

For series [2] the following is noted: rats; cited from earlier work.
Series [3] in a line: Determination of saturated solubility of ASDs in distilled water. The settings on record: 37±0.5°C, 48 h, drug:Soluplus 1:10 w/w, Figure 5A. In kind it is physicochemical. An outline of the steps:
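Solid dispersions were made by co-precipitation from anhydrous ethanol, freeze-drying from 2% ethanol (−40°C 8 h, then −45°C 24 h), or microwave (700 W, 10 min) with liquid-nitrogen quench. Products were ground and sieved (60 mesh). Excess material was shaken in 5 mL water, then filtered (0.45 µm). Concentration was measured by HPLC (C18, acetonitrile-water 84:16, 203 nm).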

In the case of `C[C@@H]1CC[C@@]2(OC1)O[C@H]1C[C@H]3[C@@H]4CC=C5C[C@@H](O)CC[C@]5(C)[C@H]4CC[C@]3(C)[C@H]1[C@@H]2C` [Dio, diosgenin], the “concentration of Dio in dissolution medium without excipient” value in series [1] is “lower than the detection limit”. Besides, the absolute bioavailability entry in series [2] is recorded as “about 7%”. Further, in series [3], the solubility result is “lower than the detection limit”.
